EBI2 antag – antagonists of human EBI2 receptor | inhibition, % at 5 µM | EBI2 beta-arrestin recruitment, luminescence, 7a,25-OHC stimulated | hit rate 0.81% among 360,000; in the data active = inhibition above about 38%;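 note: enzyme fragment complementation signal reports receptor beta-arrestin coupling in cells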
Target sequence (P32249 whole entry, looked up, the tested form may be a part): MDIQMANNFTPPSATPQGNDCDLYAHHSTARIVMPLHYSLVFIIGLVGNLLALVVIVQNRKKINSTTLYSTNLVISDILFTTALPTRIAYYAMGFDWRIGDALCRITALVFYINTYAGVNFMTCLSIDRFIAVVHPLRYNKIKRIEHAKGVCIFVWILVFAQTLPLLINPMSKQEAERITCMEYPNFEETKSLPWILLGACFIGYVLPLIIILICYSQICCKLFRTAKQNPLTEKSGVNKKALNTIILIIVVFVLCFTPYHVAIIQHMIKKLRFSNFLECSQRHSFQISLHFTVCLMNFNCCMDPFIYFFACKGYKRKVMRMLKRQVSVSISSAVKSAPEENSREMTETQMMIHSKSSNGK
APJ antag – antagonists of human APJ apelin receptor; P35414; CHO-K1 APJ beta-arrestin complementation, luminescence; inhibition, % at 20 µM; hit rate 0.32% among 330,000; AID 2521;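 active = inhibition above about 40% at 20 µM, limit read from the data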;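 note: cells challenged with 10 nM apelin-13 agonist together with compound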
APJ ag – agonists of human APJ apelin receptor. P35414. CHO-K1 APJ PathHunter beta-arrestin, luminescence; 0% DMSO wells, 100% apelin. activation, % at 20 µM. hit rate 0.11% among 330,000. AID 2520;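 active = activation more than six SD over the plate average, tested at 20 µM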
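Test system: CHO-K1 APJ beta-arrestin complementation cell line. Amount: cell density 1000 per well. Controls: DMSO negative, 10 nM Apelin-13 positive. Signal: luminescent beta-gal fragment complementation, chemiluminescent substrate. Read-out basis: agonist-driven arrestin binding to APJ. Timing: compound stimulation 90 min at 25 °C, detection 60 min.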
CXCR6 inh – blocks human CXCR6 beta-arrestin recruitment; CHO-K1 PathHunter CXCR6 beta-arrestin, luminescence; O00574; hit rate 0.36% among 360,000; inhibition, % at 20 µM; in the data active = inhibition above about 34%, passing the limit was not always enough;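 note: antagonist mode with CXCL16 agonist at 10 nM final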
CCR6 antag – blocks CCL20-driven beta-arrestin recruitment at human CCR6; CHO-K1 CCR6 PathHunter beta-arrestin, luminescence, CCL20-stimulated; inhibition, % at 20 µM; hit rate 0.49% among 340,000; AID 493098;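 active = compounds whose inhibition of the agonist-driven luminescence signal at 20 µM reaches about 50%, limit read from the data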;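 note: cells stimulated with CCL20 at 14 nM final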
A number is an active result; i = inactive; nt = no result shown. Rows were chosen to be rich in hits. Some 1.5% of all compounds tested hit in one or more screens of this group.

SMILES	EBI2 antag	APJ antag	APJ ag	CXCR6 inh	CCR6 antag
CC(C)(C)C(=O)Nc1ccccc1N1CCN(c2ccc(F)cc2)CC1	i	i	i	i	i
C=C(C)C(=O)Oc1ccc(N=Nc2ccc(C)cc2)ccc1=O	i	nt	nt	65	92
Cc1ccccc1CNCCCSc1ncccn1	i	i	i	i	i
Oc1csc(Cc2nc(-c3ccc4ccccc4c3)cs2)n1	i	i	i	i	56
Clc1cccc(CNCCCSc2ncccn2)c1	i	i	i	i	i
O=C(Nc1cccc(C(F)(F)F)c1)Oc1ccc(Cl)c2cccnc12	i	nt	nt	60	77
Oc1csc(Cc2nc(-c3ccc(-c4ccccc4)cc3)cs2)n1	i	i	i	i	i
O=C(NNS(=O)(=O)c1ccc(F)c(Cl)c1)c1cccc(S(=O)(=O)N2CCOCC2)c1	i	i	i	i	i
CCN(CC)S(=O)(=O)c1ccc(/C=C/C(=O)OCC(=O)NNC(=O)c2ccc(OC)cc2)cc1	i	i	i	i	i
Fc1ccc(NC(=S)Nc2cccc3ccccc23)cc1	i	i	i	i	i
O=[N+]([O-])c1ccc(NC(=S)NCCc2ccccc2)cc1	i	i	i	i	i
CCOC(=O)N1CCN(C(=O)C2CCN(C(=O)c3ccccc3C)CC2)CC1	i	nt	nt	108.9	nt
CCOC(=O)c1c(NC(=O)C(NCCN(C)C)c2ccccc2)sc2c1CCCC2 (configuration not stated)	i	i	i	i	54
O=C(Nc1cc([N+](=O)[O-])c2[nH]c(=O)c3ccccc3c2c1)C(F)(F)F	i	nt	nt	i	i
O=C(N/N=C/c1cc([N+](=O)[O-])ccc1O)C1CC1	61.5	i	i	i	i
Oc1ccc(CN2CCN(Cc3ccccc3)CC2)c2cccnc12	68	i	i	i	i
Cc1ccc(-n2c(=O)c3ccc(C(=O)NCc4ccco4)cc3n(Cc3ccccc3C#N)c2=O)cc1	i	85.7	i	i	i
CCOC(=O)C1=C(C)N=c2s/c(=C/c3ccco3)c(=O)n2C1c1cccc(OC)c1 (configuration not stated)	nt	i	i	nt	i
C[C@H](CO)N1C[C@H](C)[C@@H](CN(C)C(=O)Nc2ccc(C(F)(F)F)cc2)Oc2c(NC(=O)Nc3ccc(C(F)(F)F)cc3)cccc2C1=O	43	i	i	i	i
CC(=O)SC(C[N+](=O)[O-])c1cn(C(C)=O)c2ccccc12 (configuration not stated)	i	i	i	54.8	75.9
CCC(C(=O)N/N=C(\C)c1cccnc1)c1ccccc1 (configuration not stated)	i	i	i	i	i
N#C/C(=N\Nc1ccc([N+](=O)[O-])cc1)C(N)=S	i	69	i	53	69
CC(C)=CC(=O)OCc1cc([N+](=O)[O-])cc2c1OCOC2	i	i	i	i	i
O=C(NCCC1=CCCCC1)c1cc(COc2ccc(F)cc2Cl)on1	i	i	i	i	i
O=C1OC2(c3ccccc31)c1cc(I)c(O)c(I)c1Oc1c2cc(I)c(O)c1I	nt	46	i	nt	nt
SMILES	EBI2 antag	APJ antag	APJ ag	CXCR6 inh	CCR6 antag
CC(C)Oc1cccc(C(=O)NC(=S)N2CCN(c3ccc(C(F)(F)F)cc3[N+](=O)[O-])CC2)c1	i	i	i	i	i
On1ccccc1=S	i	nt	nt	75	83
COc1ccc(/C=c2\sc3nc(=O)c(C)nn3c2=O)c(OC)c1	i	i	i	i	83
Cc1cc(C)c(S(=O)(=O)ON2C(=O)c3ccccc3C2=O)cc1C	i	i	i	i	67
O=C(Cn1c(N2CCN(c3ccccc3)CC2)nc2ccccc21)c1ccccc1	i	i	i	i	50.3
CN(C)CCCO[C@@H]1[C@H]2OC(C)(C)O[C@H]2O[C@@H]1[C@H](O)CO	i	i	i	i	i
Clc1ccc(Oc2ncnc3oc(-c4ccccc4)cc23)cc1	i	i	i	i	i
Cc1onc(-c2c(F)cccc2Cl)c1C(=O)Oc1ccccc1	i	nt	nt	i	nt
CCOC(=O)c1c(N2C(=O)C=CC2=O)sc(C)c1C	i	i	i	61	nt
CCCCNC(=O)C1(C)CCC(=O)N1C1CC1 (configuration not stated)	i	nt	nt	i	nt
Cc1ccccc1Cn1c(=O)n(-c2ccccc2)c(=O)c2ccc(C(=O)NCc3ccco3)cc21	i	i	i	i	nt
CNCc1ccccc1Sc1cc(O)ccc1O	i	i	i	i	84
Cc1ccc(C)c(S(=O)(=O)N2CCN(C(=O)CCc3nc4ccccc4c(=O)[nH]3)CC2)c1	i	i	i	i	i
Cc1cccc(C)c1NC(=O)C1(C)CN(S(C)(=O)=O)CC(=O)N1CC(F)(F)F (configuration not stated)	i	nt	nt	nt	nt
O=C1C=C(c2ccc(-c3ccccc3)c(F)c2)C[C@@H](c2ccc(F)cc2)C1	i	i	i	i	i
O=C(c1cccc(F)c1)N1CCN(c2cccc(Cl)c2)CC1	i	i	i	i	i
Cc1ccnc(N2C(=O)c3cccc4c([N+](=O)[O-])ccc(c34)C2=O)c1	i	i	i	41.9	i
COC(=O)c1ccccc1NC1=C/C(=N\S(=O)(=O)c2ccc(C(=O)O)cc2)c2ccccc2C1=O	i	i	i	i	55
O=C(OCc1ccccc1)N1C=CCC[C@@H]1c1c(Cl)cccc1Br	i	nt	nt	i	nt
O=C(O)CCN1C(=O)/C(=C\c2ccc(-c3nc4ccccc4s3)o2)SC1=S	i	i	i	i	53
CCCCOc1cccc(C(=O)NC(=S)Nc2cccc(C(F)(F)F)c2)c1	i	i	i	i	51
Cc1c2ccccc2nc2ccccc12	i	i	i	i	i
O=C1Nc2ccccc2C1Cc1ccccc1 (configuration not stated)	i	i	i	i	i
Cc1c(C(=O)NC(=S)Nc2ccc(NC(=O)c3cccs3)cc2)cccc1[N+](=O)[O-]	i	i	i	i	58.4
O=C(NC(=S)Nc1cc(Cl)ccc1O)c1cccc(Br)c1	i	i	i	i	59
SMILES	EBI2 antag	APJ antag	APJ ag	CXCR6 inh	CCR6 antag
Cc1ccc(C(=O)ONc2ccc(N=NC(=O)c3ccccc3O)cc2)cc1	i	i	i	i	56
CNC(=O)c1ccc(Nc2nnc(-c3ccc(O)cc3)c3ccccc23)cc1	i	i	i	i	i
O=C(C[C@H]1C=C[C@@H](NS(=O)(=O)c2ccccc2)[C@@H](CO)O1)NCc1ccc(Cl)c(Cl)c1	i	nt	nt	nt	nt
Cc1cc(C)c2cccc(NC(=S)NC(=O)c3ccccc3)c2n1	i	i	i	i	68.6
N#CC1=C(N)C2=CCCC[C@H]2[C@H](c2ccc(Br)cc2)C1(C#N)C#N	i	nt	nt	46	68
CC1(C)Cc2c(c(N3CCOCC3)nc3sc4c(NCc5ccccc5)nnnc4c23)CS1	76	i	i	i	i
COc1ccc(C(=O)/C=C/C(=O)N(CC(=O)NCCC(C)C)Cc2cccs2)c(O)c1	i	nt	nt	i	84.6

From PubChem BioAssay
